Measurements taken from ChEMBL document CHEMBL2321792, “Synthesis and antimalarial activity of 3,3-spiroanellated 5,6-disubstituted 1,2,4-trioxanes” (ACS Med Chem Lett, 2013).
≈ marks a conversion by molar mass, not a printed value. Calls of active or inactive are those of the source. No cut-off for these calls is given here.

Columns and labels:
[1] = test system: Plasmodium yoelii nigeriensis; assay: Antimalarial activity against chloroquine, mefloquine and halofantrine-resistant Plasmodium yoelii nigeriensis infected in Swiss mouse assessed as protection against parasite-induced mortality at 96 mg/kg, po administered for 4 days measured on day 28; format: functional, organism-based; design: dose 96 mg/kg, route po po po po po po po po po po po
Procedure, shortened: (§1)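 Peters 4-day test in Swiss mice infected with multidrug-resistant P. yoelii nigeriensis. Groups of 5 mice were dosed once daily for 4 days at the stated mg/kg, oral or i.m. Mice were followed to day 28. Protection is the percentage of treated mice surviving to day 28, read from the alive/total count per group.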

[2] = test system: Plasmodium yoelii nigeriensis; assay: Antimalarial activity against chloroquine, mefloquine and halofantrine-resistant Plasmodium yoelii nigeriensis infected in Swiss mouse assessed as suppression of parasitemia at 96 mg/kg, po administered for 4 days measured on day 4; format: functional; conditions: 96 h
Procedure, shortened: (§2)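 Swiss mice infected with multidrug-resistant P. yoelii nigeriensis were treated by the Peters procedure: 5 per group, dosed daily for 4 days, oral or i.m. Parasitaemia was read on day 4 against an untreated control group. Suppression = [(c − t)/c] × 100, where c is control and t is treated parasitaemia. 100% means parasites were below the detection limit.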

[3] = test system: Plasmodium yoelii nigeriensis; assay: Antimalarial activity against chloroquine, mefloquine and halofantrine-resistant Plasmodium yoelii nigeriensis infected in Swiss mouse assessed as suppression of parasitemia at 96 mg/kg, im administered for 4 days measured on day 4; format: functional; conditions: 96 h, route intramuscular; procedure, shortened: as §2
[4] = test system: Plasmodium yoelii nigeriensis; assay: Antimalarial activity against chloroquine, mefloquine and halofantrine-resistant Plasmodium yoelii nigeriensis infected in Swiss mouse assessed as protection against parasite-induced mortality at 96 mg/kg, im administered for 4 days measured on day 28; format: functional, organism-based; design: dose 96 mg/kg; procedure, shortened: as §1
[5] = test system: Plasmodium yoelii nigeriensis; assay: Antimalarial activity against chloroquine, mefloquine and halofantrine-resistant Plasmodium yoelii nigeriensis infected in Swiss mouse assessed as suppression of parasitemia at 24 mg/kg, po administered for 4 days measured on day 4; format: functional; conditions: 96 h; procedure, shortened: as §2
[6] = Solubility of the compound in distilled water after 24 hrs by shake flask method; format: physicochemical
[7] = test system: Plasmodium yoelii nigeriensis; assay: Antimalarial activity against chloroquine, mefloquine and halofantrine-resistant Plasmodium yoelii nigeriensis infected in Swiss mouse assessed as protection against parasite-induced mortality at 12 mg/kg, po administered for 4 days measured on day 28; format: functional, organism-based; design: dose 12 mg/kg; procedure, shortened: as §1
[8] = Effective permeability coefficient of the compound in Sprague-Dawley rat intestine at 10 uM by In-situ single pass intestinal perfusion technique; format: ADME, tissue-based; conditions: other: in situ single pass intestinal perfusion, read-out: Peff
[9] = test system: Plasmodium yoelii nigeriensis; assay: Antimalarial activity against chloroquine, mefloquine and halofantrine-resistant Plasmodium yoelii nigeriensis infected in Swiss mouse assessed as suppression of parasitemia at 12 mg/kg, po administered for 4 days measured on day 4; format: functional; conditions: 96 h; procedure, shortened: as §2
[10] = test system: Plasmodium yoelii nigeriensis; assay: Antimalarial activity against chloroquine, mefloquine and halofantrine-resistant Plasmodium yoelii nigeriensis infected in Swiss mouse assessed as protection against parasite-induced mortality at 48 mg/kg, po administered for 4 days measured on day 28; format: functional; procedure, shortened: as §1
[11] = Half life in rat liver microsomes at […] by HPLC-PDA analysis; format: ADME, Microsome
[12] = Distribution coefficient, log D of the compound at pH 7.4 by HPLC-PDA analysis; format: physicochemical; conditions: octanol/water
Plasma = assay: Fraction unbound in rat plasma at 10 uM by ultra-filtration method; format: ADME, cell-free
[13] = test system: Plasmodium yoelii nigeriensis; assay: Antimalarial activity against chloroquine, mefloquine and halofantrine-resistant Plasmodium yoelii nigeriensis infected in Swiss mouse assessed as protection against parasite-induced mortality at 24 mg/kg, po administered for 4 days measured on day 28; format: functional; procedure, shortened: as §1
[14] = Intrinsic clearance in rat liver microsomes at […] by HPLC-PDA analysis; format: ADME, Microsome; conditions: read-out: CLH
[15] = test system: Plasmodium yoelii nigeriensis; assay: Antimalarial activity against chloroquine, mefloquine and halofantrine-resistant Plasmodium yoelii nigeriensis infected in Swiss mouse assessed as suppression of parasitemia at 48 mg/kg, po administered for 4 days measured on day 4; format: functional; conditions: 96 h; procedure, shortened: as §2
[16] = Inhibition of CYP3A in rat liver microsome using testosterone as substrate by HPLC-PDA analysis; format: ADME, microsomes
Cytochrome P450 2D4 = target: T1, Cytochrome P450 2D4 (Rattus norvegicus, UniProt Q64680); assay: Inhibition of CYP2D4 in rat liver microsome using dextromethorphan as substrate by HPLC-PDA analysis; format: ADME, microsomes
T1 sequence (Q64680 whole entry): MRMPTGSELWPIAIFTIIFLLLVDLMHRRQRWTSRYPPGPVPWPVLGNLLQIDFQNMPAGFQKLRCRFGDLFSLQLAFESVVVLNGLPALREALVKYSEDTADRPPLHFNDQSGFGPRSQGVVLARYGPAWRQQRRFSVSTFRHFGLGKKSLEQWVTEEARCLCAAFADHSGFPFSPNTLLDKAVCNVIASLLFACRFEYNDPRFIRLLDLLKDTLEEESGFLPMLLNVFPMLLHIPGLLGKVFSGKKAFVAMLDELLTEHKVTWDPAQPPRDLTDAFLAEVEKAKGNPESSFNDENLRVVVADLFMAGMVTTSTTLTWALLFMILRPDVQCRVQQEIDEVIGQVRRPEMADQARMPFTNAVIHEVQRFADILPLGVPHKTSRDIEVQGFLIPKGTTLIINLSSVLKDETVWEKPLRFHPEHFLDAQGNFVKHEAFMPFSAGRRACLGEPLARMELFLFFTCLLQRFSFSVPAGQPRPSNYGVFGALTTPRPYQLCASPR

Cytochrome P450 2C11 = target: T2, Cytochrome P450 2C11 (Rattus norvegicus, UniProt P08683); assay: Inhibition of CYP2C11 in rat liver microsome using diclofenac as substrate by HPLC-PDA analysis; format: ADME, microsomes
T2 sequence (P08683 whole entry): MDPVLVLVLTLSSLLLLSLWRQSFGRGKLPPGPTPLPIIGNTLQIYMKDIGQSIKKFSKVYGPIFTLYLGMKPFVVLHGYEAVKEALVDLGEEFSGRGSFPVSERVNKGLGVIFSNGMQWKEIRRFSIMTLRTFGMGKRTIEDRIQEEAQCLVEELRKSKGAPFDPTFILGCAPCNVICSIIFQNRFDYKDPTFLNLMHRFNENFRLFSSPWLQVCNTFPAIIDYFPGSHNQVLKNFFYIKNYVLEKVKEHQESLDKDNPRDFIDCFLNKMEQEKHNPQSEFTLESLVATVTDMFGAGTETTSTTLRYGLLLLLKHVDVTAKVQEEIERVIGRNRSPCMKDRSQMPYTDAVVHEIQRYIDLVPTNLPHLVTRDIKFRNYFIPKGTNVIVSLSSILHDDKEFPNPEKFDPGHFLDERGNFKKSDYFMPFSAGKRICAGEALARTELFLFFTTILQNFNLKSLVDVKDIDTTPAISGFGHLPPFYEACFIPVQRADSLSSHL

[17] = Metabolic stability in rat liver microsomes at […] after 30 mins by HPLC-PDA analysis; format: ADME, Microsome; conditions: read-out: Stability
Cytochrome P450 1A2 = target: T3, Cytochrome P450 1A2 (Rattus norvegicus, UniProt P04799); assay: Inhibition of CYP1A2 in rat liver microsome using phenacetin as substrate by HPLC-PDA analysis; format: ADME, microsomes
T3 sequence (P04799 whole entry): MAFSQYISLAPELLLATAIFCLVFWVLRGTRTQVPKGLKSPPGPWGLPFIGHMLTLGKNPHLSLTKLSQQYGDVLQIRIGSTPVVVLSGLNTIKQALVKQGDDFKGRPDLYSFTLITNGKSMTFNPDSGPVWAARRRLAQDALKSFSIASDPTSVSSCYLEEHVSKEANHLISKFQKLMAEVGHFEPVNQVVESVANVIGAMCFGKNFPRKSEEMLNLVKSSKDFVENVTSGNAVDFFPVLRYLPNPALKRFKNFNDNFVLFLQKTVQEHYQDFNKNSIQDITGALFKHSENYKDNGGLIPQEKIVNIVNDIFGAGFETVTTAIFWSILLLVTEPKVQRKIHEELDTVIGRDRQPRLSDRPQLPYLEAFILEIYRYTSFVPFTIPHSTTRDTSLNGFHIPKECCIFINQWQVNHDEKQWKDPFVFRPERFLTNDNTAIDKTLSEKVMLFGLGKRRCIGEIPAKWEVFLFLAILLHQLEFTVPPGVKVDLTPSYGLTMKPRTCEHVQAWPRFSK

Row | Compound | Activity [1] | inhibition in vivo at 96 mg/kg [2] [%] | inhibition in vivo at 96 mg/kg [3] [%] | Activity [4] | further results
1 | C=C(c1ccc(C)cc1)[C@H]1OOC2(O[C@@H]1c1ccc(C)cc1)C1CC3CC(C1)CC2C3 (relative stereo) | inactive | 36.7 | 5.76 | inactive | 
2 | C=C(c1ccc(C)cc1)[C@H]1OOC2(CCCC2)O[C@@H]1c1ccc(C)cc1 (relative stereo) | inactive | 100 |  |  | 
3 | C=C(c1ccc(Br)cc1)[C@H]1OOC2(O[C@@H]1c1ccc(Br)cc1)C1CC3CC(C1)CC2C3 (relative stereo) | inactive | 18.1 |  |  | 
4 | C=C(c1ccc(F)cc1)[C@H]1OOC2(CCCCC2)O[C@@H]1c1ccc(F)cc1 (relative stereo) | inactive | 42.5 |  |  | 
5 | C=C(c1ccc(Cl)cc1)[C@H]1OOC2(CCCCC2)O[C@@H]1c1ccc(Cl)cc1 (relative stereo) |  | 100 | 3.45 | inactive | inhibition in vivo at 24 mg/kg [5]: 100%; solubility thermodynamic at 24 h ([6]; distilled water): 13 µM (≈ 5.27 µg/mL); Activity [7]: inactive; Papp at 10 µM [8]: 113 ×10⁻⁶ cm/s; inhibition in vivo at 12 mg/kg [9]: 100%; Activity [10]: Active; half-life [11]: 23 min; logD [12]: 4.23; Fu (Plasma): 0.8%; Activity [13]: 100%; microsomal CLint [14]: 60.3 µL/min/mg
6 | C=C(c1ccc(Br)cc1)[C@H]1OOC2(CCCCC2)O[C@@H]1c1ccc(Br)cc1 (relative stereo) |  | 100 |  |  | 
7 | C=C(c1ccccc1)[C@H]1OOC2(CCCCC2)O[C@@H]1c1ccccc1 (relative stereo) | inactive | 34.5 | 22.3 | inactive | 
8 | C=C(c1ccccc1)[C@H]1OOC2(O[C@@H]1c1ccccc1)C1CC3CC(C1)CC2C3 (relative stereo) | inactive | 32.4 | 44.8 | inactive | 
9 | C=C(c1ccc(Br)cc1)[C@H]1OOC2(CCCC2)O[C@@H]1c1ccc(Br)cc1 (relative stereo) |  |  |  |  | inhibition in vivo at 24 mg/kg [5]: 98.6%; Activity [10]: 20%; Activity [13]: inactive; inhibition in vivo at 48 mg/kg [15]: 100%
10 | C=C(c1ccc(C)cc1)[C@H]1OOC2(CCCCC2)O[C@@H]1c1ccc(C)cc1 (relative stereo) |  |  | 16.6 | inactive | inhibition in vivo at 24 mg/kg [5]: 49.6%; Activity [10]: inactive; Activity [13]: inactive; inhibition in vivo at 48 mg/kg [15]: 89.4%
11 | C=C(c1ccc(OC)cc1)[C@H]1OOC2(O[C@@H]1c1ccc(OC)cc1)C1CC3CC(C1)CC2C3 (relative stereo) | inactive | 24.6 |  |  | 
12 | C=C(c1ccccc1)[C@H]1OOC2(CCCC2)O[C@@H]1c1ccccc1 (relative stereo) | inactive | 23.8 | 46.9 | inactive | 
13 | C=C(c1ccc(F)cc1)[C@H]1OOC2(CCCC2)O[C@@H]1c1ccc(F)cc1 (relative stereo) | inactive | 22.5 |  |  | 
14 | C=C(c1ccc(Cl)cc1)[C@H]1OOC2(CCCC2)O[C@@H]1c1ccc(Cl)cc1 (relative stereo) | inactive | 63.6 |  |  | 
15 | CCO[C@H]1O[C@@H]2O[C@@]3(C)CC[C@H]4[C@H](C)CC[C@@H]([C@H]1C)[C@@]24OO3 [ARTEMOTIL] |  |  |  |  | IC50 [16]: > 100 µM; inhibition in vivo at 24 mg/kg [5]: 100%; solubility ([6]; buffer, 24 h): Insoluble; IC50 (Cytochrome P450 2D4): > 100 µM; IC50 (Cytochrome P450 2C11): > 100 µM; Activity [10]: 100%; half-life [11]: 47.4 min; logD [12]: 3.6; Fu (Plasma): 1%; Activity [13]: 20%; microsomal CLint [14]: 36.6 µL/min/mg; inhibition in vivo at 48 mg/kg [15]: 100%; remaining at 0.5 h [17]: 50%; IC50 (Cytochrome P450 1A2): > 100 µM
16 | C=C(c1ccc(Cl)cc1)[C@H]1OOC2(O[C@@H]1c1ccc(Cl)cc1)C1CC3CC(C1)CC2C3 (relative stereo) |  | 77.2 |  |  | 
17 | C=C(c1ccc(F)cc1)[C@H]1OOC2(O[C@@H]1c1ccc(F)cc1)C1CC3CC(C1)CC2C3 (relative stereo) | inactive | 16.7 |  |  | 
